Data taken from ChEMBL document CHEMBL5036367, “The BASHY Platform Enables the Assembly of a Fluorescent Bortezomib-GV1001 Conjugate” (ACS Med Chem Lett, 2022).
pIC50: −log10 of the molar value.

What was measured:
[1] = system: HT-29; test: Cytotoxicity against human HT-29 cells assessed as reduction in cell viability incubated for 24 hrs by MTT assay; type: functional, cell-based; conditions: HT-29, 24 h
[2] = system: HeLa; test: Cytotoxicity against human HeLa cells assessed as reduction in cell viability incubated for 24 hrs by MTT assay; type: functional, cell-based
[3] = system: HeLa; test: Cytotoxicity against oleic acid-induced human HeLa cells assessed as reduction in cell viability incubated for 24 hrs by MTT assay; type: functional, cell-based
[4] = Stability of compound in ammonium acetate assessed as half life at pH 7; type: physicochemical
[5] = Drug uptake in lysosomes of human HT-29 cells assessed as accumulation in lipid droplets by LysoTracker Red and Nile red staining based confocal microscopic analysis; type: ADME, cell-based
Method in brief: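 HT-29 cells were imaged by confocal fluorescence microscopy using the compound's own fluorescence. Co-staining was with LysoTracker Deep Red for lysosomes and Nile Red for lipid droplets. Colocalization was expressed as the Pearson's correlation coefficient.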

| half-life [4] [h] | Drug uptake [5] | Compound | pIC50 [1] | pIC50 [2] | pIC50 [3] |
| --- | --- | --- | --- | --- | --- |
| 13 | Active | CCC1=[N+]2N=C(c3ccccc3)C(=O)O[B-]2([C@H](CC(C)C)NC(=O)[C@@H](Cc2ccccc2)NC(=O)c2cnccn2)Oc2cc(OC)ccc21 (stereo partly specified) | 7.71 | 6.87 | < 6.70 |
| – | Active | CCC1=[N+]2N=C(c3ccccc3)C(=O)O[B-]2(c2ccccc2)Oc2cc(OC)ccc21 (stereo unspecified) | – | – | – |
| – | – | COc1ccc2c(c1)O[B-]1([C@H](CC(C)C)NC(=O)[C@@H](Cc3ccccc3)NC(=O)c3cnccn3)OC(=O)C(c3ccccc3)=N[N+]1=C2c1ccccc1 (stereo partly specified) | 6.35 | – | – |
| – | Not Active | CC[C@H](C)[C@H](NC(=O)[C@H](Cc1ccccc1)NC(=O)[C@H](CCCNC(=N)N)NC(=O)[C@H](CC(C)C)NC(=O)[C@H](CCCNC(=N)N)NC(=O)[C@H](CO)NC(=O)[C@@H](NC(=O)[C@H](CC(C)C)NC(=O)[C@H](CC(C)C)NC(=O)[C@H](C)NC(=O)[C@@H]1CCCN1C(=O)[C@H](CCCNC(=N)N)NC(=O)[C@H](C)NC(=O)[C@@H](N)CCC(=O)O)[C@@H](C)O)C(=O)N1CCC[C@H]1C(=O)N[C@@H](CCCCN)C(=O)N[C@H](CSC1CC(=O)N(CCC(=O)NCCOCCOCCOCCOCCC(=O)NCCC(=O)N2Cc3ccccc3-c3c(nnn3CCOCCOCCOCCOc3ccc4c(c3)O[B-]3([C@@H](CC(C)C)NC(=O)[C@@H](Cc5ccccc5)NC(=O)c5cnccn5)OC(=O)C(c5ccccc5)=N[N+]3=C4c3ccccc3)-c3ccccc32)C1=O)C(=O)O (stereo partly specified) | 7.00 | – | – |
| – | – | CCc1c2c(nc3ccc(O)cc13)-c1cc3c(c(=O)n1C2)COC(=O)[C@]3(O)CC [7-ETHYL-10-HYDROXYCAMPTOTHECIN] | – | 6.46 | < 6.00 |
| – | – | CC(C)C[C@H](NC(=O)[C@H](Cc1ccccc1)NC(=O)c1cnccn1)B(O)O [BORTEZOMIB] | 8.49 | 7.70 | < 6.70 |
| – | – | COc1cccc2c1C(=O)c1c(O)c3c(c(O)c1C2=O)C[C@@](O)(C(=O)CO)C[C@@H]3O[C@H]1C[C@H](N)[C@H](O)[C@H](C)O1 [DOXORUBICIN] | – | 7.05 | < 6.00 |
